# This is a sample that favours compounds with a hit; in the whole collection about 3% have one here.
# MIN6 prolif-1: inducers of MIN6 beta-cell proliferation, primary screen, ATP luminescence, uHTS; MIN6 cells proliferation, ATPlite luminescence, 48 h; cells starved in 0.2% serum; 100% = growth in 10% serum; proliferation, % at 10 µM; actives 0.29% (n = 330,000);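 active = compounds whose signal lies at least 3.5 SD above the mean of all wells on their plate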;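 also: 0% = DMSO-treated cells in low-serum medium and 100% = 10% serum control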
# Granule exo inh: LAMP-1 surface exposure blockers, TALL-104 cells – cell-based, flow cytometry, MLPCN library, primary screen; actives 0.66% (n = 360,000); inhibition, % at 10 µM; AID 651702, 2012; TALL-104 LAMP-1 surface exposure; cells stimulated with thapsigargin and PMA;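 active = inhibition above about 55%, limit read from the data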
# Apaf1 inhib: inhibitors of human Apaf-1 apoptosome, primary screen, biochemical, DEVD-Rh110 fluorescence, uHTS. inhibition, % at 20 µM. AID 489030, 2010. Apoptotic protease-activating factor 1 (Homo sapiens), O14727. reconstituted apoptosome caspase-3 activity. actives 0.71% (n = 330,000); active = inhibition of at least 40% at 20 µM;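 also: plate controls were DMSO wells for no effect and DEVD-CHO caspase inhibitor wells for full effect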
#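 Material: reconstituted apoptosome with Apaf-1, cytochrome c, caspase-9, procaspase-3, dATP / Buffer or medium: pH 7.5 Hepes buffer with CHAPS, BSA, DTT / Also added: cytochrome c with DEVD-Rh110 / Schedule: compound with Apaf-1, dATP, procaspase-3 30 min, then 50 min reaction, room temperature / Technique: rhodamine 110 fluorescence at Ex 480/Em 540 nm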
# UBC13 inh: UBC13 polyubiquitin chain formation inhibitors, primary screen, biochemical, TR-FRET, uHTS. Ubiquitin-conjugating enzyme E2 N (Homo sapiens), P61088. inhibition, % at 20 µM. actives 0.47% (n = 330,000). AID 485273, 2010; in the data active = inhibition above about 45%, passing the limit was not always enough
# Target sequence (P61088 whole entry, looked up): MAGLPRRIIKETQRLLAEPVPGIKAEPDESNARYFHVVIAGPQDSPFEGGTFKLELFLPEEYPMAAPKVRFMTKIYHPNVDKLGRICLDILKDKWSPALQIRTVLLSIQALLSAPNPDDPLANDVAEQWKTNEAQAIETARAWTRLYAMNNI
# iPSC survival up: enhancers of single-cell hiPSC survival, primary screen, ATPlite luminescence | 100% = ROCK inhibitor wells, 0% = DMSO | actives 0.044% (n = 360,000) | survival enhancement, % at 20 µM; in the data active = survival enhancement above about 18%;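 also: cells exposed to compounds for 16 hours before the ATP read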
# MPTP inh: mitochondrial permeability transition pore inhibitors, primary screen, biochemical, isolated mouse mitochondria, absorbance; Ca2+ swelling absorbance, 30 min; inhibition, % at 10 µM; actives 1.4% (n = 360,000);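 active = inhibition of 50% or more, scaled per plate between neutral and stimulator controls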;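 also: 0% = DMSO wells given calcium and 100% = 1 mM EGTA wells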
# MIN6 prolif-2: inducers of beta-cell proliferation in MIN6, confirmation, MIN6 cells, mouse | AID 463095, 2010 | proliferation increase, % at 50 µM | ATPlite luminescence, 48 h; cells kept in 0.2% serum; scaled between 0.2% and 10% serum | shares compounds with MIN6 prolif-1 | 920 tested, under 10 active;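 active = proliferation increase above 40% at any of the four tested concentrations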
# An asterisk follows results filed as active; x = no result given.
SMILES,MIN6 prolif-1,Granule exo inh,Apaf1 inhib,UBC13 inh,iPSC survival up,MPTP inh,MIN6 prolif-2
CCN1CCN(c2ccc(NC(=O)c3ccccc3F)cc2Cl)CC1,-3,2,-2,2,0,2,x
CCOC(=O)C1=C(Cn2cnc3ccccc32)NC(=O)NC1c1cc(C)ccc1C (configuration not stated),-3,16,0,11,3,0,x
CCOc1ccccc1NC(=O)Cn1c(=O)c(OCC)nc2cnccc21,12*,6,-7,7,-1,0,1
C[C@H](CO)N1C[C@H](C)[C@@H](CN(C)CC2CCCCC2)Oc2ccc(NC(=O)Cn3cnnn3)cc2C1=O,3,-4,16,5,-2,1,x
CC(=O)N1CCN(Cc2cc(=O)oc3ccccc23)CC1,x,1,x,x,0,-3,x
COc1cc(-c2noc(C)c2C#CC2(O)CCCCC2)cc(OC)c1OC,12*,19,13,12,1,0,-6
CC(=O)c1cccc(NC(=O)CSc2nc(C3CC3)nc3ccccc23)c1,0.0*,13,0,4,0,-1,-4
COc1ccc(/C=C/C(=O)Nc2cc(S(=O)(=O)N3CCOCC3)ccc2N2CCCC2)cc1OC,7.3*,-1,11,-16,0,-3,1
O=C(CN(Cc1ccccc1)C(=O)CNS(=O)(=O)c1ccc(Cl)cc1)NCC1CCCO1 (configuration not stated),0.0*,-4,1,5,0,0,2
CC(=O)Nc1n[nH]c(S(=O)(=O)Cc2ccc(Cl)cc2Cl)n1,8.0*,4,3,10,1,0,1
COc1cc(NC(=O)CN(c2ccc(C)cc2)S(=O)(=O)c2c(C)nn(C)c2C)cc(OC)c1,10*,-1,12,7,1,2,-6
Cc1cc(C)c(C)c(S(=O)(=O)Nc2ccccc2C(=O)NCCCN2CCOCC2)c1C,8.2*,-4,-13,2,0,1,-6
Cc1ccccc1C(=O)NC1CCN(C(=O)Nc2ccc(F)cc2)CC1,-2,0,1,4,0,0,x
COc1ccccc1CN1C(=NC(=O)CCC2CCCC2)SC2CS(=O)(=O)CC21 (configuration not stated),-3,1,-5,11,0,-1,x
CC(C)[C@H]1CN=C2N(CCNC(=O)CCC3CCCCC3)[C@H](Cc3ccc(O)cc3)CN21,-4,-8,5,31,-1,-2,x
O=C(c1cccc(S(=O)(=O)Nc2ccccc2Cl)c1)N1CCN(c2ccccc2O)CC1,0,0,2,12,0,1,x
CCOc1nc2cnccc2n(CC(=O)Nc2ccccc2C(=O)OC)c1=O,14*,-6,-7,7,-1,0,1
CC1CCCC(C)N1CCCNC(=O)C1CCCN(S(=O)(=O)N2CCCCC2)C1 (configuration not stated),x,0,x,x,-1,0,x
CCCCN(C)C(=O)CNC(=O)c1nn(-c2ccc(OC)cc2OC)c(=O)c2ccccc12,-1,-17,0,5,0,0,x
C=CCNc1nc2cc(-c3cccc(Cl)c3)sc2c(=O)n1C,x,0,x,x,5,1,x
CC(C)C[C@@H](CN1CCCC1CN1C(=S)NC[C@@H]1Cc1ccc(O)cc1)N1C[C@H](Cc2ccccc2)N(CC2CCCCCC2)C1=S (some centres not stated),x,14,x,x,-4,3,x
CC(C)c1nc2n[nH]c(N)c2c2c1CCCC2,6.1*,4,-2,2,0,-7,7
Cc1ccc(Cl)cc1N1CCN(S(=O)(=O)c2ccc3[nH]c(=O)c(=O)[nH]c3c2)CC1,-2,-1,30,13,4,-2,x
COc1cccc(C(C(=O)NC2CCCCC2)N(C(=O)c2ccco2)c2ccc(-n3cnnn3)c(C)c2)c1 (configuration not stated),7.7*,1,15,0,1,0,-2
COc1ccc(OC)c(C(=O)CSc2nccc(-c3ccc(Br)cc3)n2)c1,5.6*,2,-4,28,-1,2,-3
CS(=O)(=O)c1ccc(-c2csc(-c3cccnc3)n2)cc1,9.8*,-9,0,1,0,0,3
